Assay [1] has as its target T1, Metabotropic glutamate receptor 8 (Homo sapiens, UniProt O00222). The experiment in a line: Agonist activity at mGlu8 (unknown origin) expressed in HEK293 cells coexpressing chimeric Gq/i protein assessed as [3H]inositol phosphate accumulation after 30 mins by scintillation and luminescence counting method. Type of assay: functional, cell-based. In a few lines:
(§1)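 Receptor transiently co-expressed in HEK293 cells (electroporation) with chimeric G-protein and glutamate transporter EAAT3. Cells labelled overnight with 3H-myoinositol, stimulated with agonist 30 min, lysed 1 h in cold 0.1 M formic acid. 3H-IP isolated on Dowex ion exchange and counted. IP expressed relative to IP plus membrane radioactivity. Points in triplicate; EC50 from Hill-equation fit.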

Assay [2] deals with T2, Metabotropic glutamate receptor 6 (Homo sapiens, UniProt O15303). As to the kind of experiment: Agonist activity at mGlu6 (unknown origin) expressed in HEK293 cells coexpressing chimeric Gq/i protein assessed as [3H]inositol phosphate accumulation after 30 mins by scintillation and luminescence counting method. Format: functional, cell-based. In a few lines:
as §1

The target in assay [3] is Metabotropic glutamate receptor 4 (Homo sapiens, UniProt Q14833). The experiment in a line: Agonist activity at mGlu4 (unknown origin) expressed in HEK293 cells coexpressing chimeric Gq/i protein assessed as increase in intracellular calcium accumulation by Fluo-4 AM dye based fluorescence assay. Type of assay: functional, cell-based. In general terms: Calcium flux is commonly read through the fluorescence of an indicator in the cells.

The target in assay [4] is T1, Metabotropic glutamate receptor 8. The experiment in a line: Agonist activity at mGlu8 (unknown origin) expressed in HEK293 cells coexpressing chimeric Gq/i protein assessed as increase in intracellular calcium accumulation by Fluo-4 AM dye based fluorescence assay. Type of assay: functional, cell-based.
For assay [5], the target named is T2, Metabotropic glutamate receptor 6. As to the kind of experiment: Agonist activity at mGlu6 (unknown origin) expressed in HEK293 cells coexpressing chimeric Gq/i protein assessed as increase in intracellular calcium accumulation by Fluo-4 AM dye based fluorescence assay. Type of assay: functional, cell-based.
The species named for assay [6] is Homo sapiens. The experiment in a line: Selectivity ratio of EC50 for mGlu8 (unknown origin) expressed in HEK293 cells coexpressing chimeric Gq/i protein assessed as [3H]inositol phosphate accumulation to EC50 for mGlu4 (unknown origin) expressed in HEK293 cells coexpressing chimeric Gq/i protein assessed as [3H]inositol phosphate accumulation. Type of assay: cell-based. An outline of the steps:
(§2)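 Ratio of mGlu8 EC50 to mGlu4 EC50, both from the same functional assay. Both receptors were co-expressed in HEK293 cells with chimeric G-protein and EAAT3 and read by 3H-IP accumulation or by Fluo-4 Ca2+ release.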

The species entered for assay [7] is Homo sapiens. As to the kind of experiment: Selectivity ratio of EC50 for mGlu8 (unknown origin) expressed in HEK293 cells coexpressing chimeric Gq/i protein assessed as increase in intracellular calcium accumulation to EC50 for mGlu4 (unknown origin) expressed in HEK293 cells coexpressing chimeric Gq/i protein assessed as increase in intracellular calcium accumulation. Type of assay: cell-based. An outline of the steps: as §2

Assay [8] concerns the target T3, Metabotropic glutamate receptor 7 (Homo sapiens, UniProt Q14831). The experiment in a line: Agonist activity at mGlu7 (unknown origin) expressed in HEK293 cells coexpressing chimeric Gq/i protein assessed as [3H]inositol phosphate accumulation at 300 uM after 30 mins by scintillation and luminescence counting method. Format: functional, cell-based. An outline of the steps: as §1

Assay [9] deals with Metabotropic glutamate receptor 4 (Rattus norvegicus) (UniProt P31423). The experiment in a line: Agonist activity at mGlu4 in rat purkinje cells assessed as increase in mean paired-pulse facilitation at 100 uM treated for 5 mins by whole cell patch clamp assay relative to control. Type of assay: cell-based. An outline of the steps:
(§3)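 Sagittal cerebellar vermis slices (250 μm) from 18−29-day-old rats. Purkinje cells whole-cell clamped at 28−30 °C. Parallel-fiber EPSCs evoked by paired stimuli 40 ms apart; PPF taken as second/first amplitude, averaged per cell. Agonist bath-applied 5 min from a 40 mM water stock. EC50 and Hill coefficient fitted across independent experiments.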
A general note: In patch-clamp work, channel activity is measured electrically.

The target in assay [10] is Glutamate NMDA receptor; Grin1/Grin2a (Rattus norvegicus, UniProt P35439+Q00959). The experiment in a line: Antagonist activity at rat GluN1a/GluN2A receptors expressed in Xenopus laevis oocytes assessed as inhibition of L-glutamate/[…] induced current amplitude at holding potential of -60 mV by […]. Type of assay: cell-based.
Assay [11] concerns the target Ionotropic glutamate receptor NMDA1/2B (Rattus norvegicus, UniProt P35439+Q01097). The experiment in a line: Antagonist activity at rat GluN1a/mouse GluN2B receptors expressed in Xenopus laevis oocytes assessed as inhibition of L-glutamate/[…] induced current amplitude at holding potential of -60 mV by […]. Type of assay: cell-based.
Assay [12] has as its target Metabotropic glutamate receptor 4 (Rattus norvegicus) (UniProt P31423). The experiment in a line: Agonist activity at mGlu4 in rat purkinje cells assessed as mean decrease in parallel fiber-induced excitary postsynaptic currents amplitude for first response at 100 uM treated for 5 mins by whole cell patch clamp assay relative to control. Format: cell-based. On the set-up: scale not given: the % may be the effect or the level left. An outline of the steps:
as §3

Assay [13] shares this target. The experiment in a line: Agonist activity at mGlu4 assessed as decrease in PF-induced presynaptic calcium amplitude in rat coronal slices at 100 uM by Fluo-4FF-AM dye based fluorescence assay relative to control. Type of assay: functional. The arrangement: scale not given: the % may be the effect or the level left. In a few lines:
(§4)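 Coronal cerebellar slices (250 μm) from 18−29-day-old rats. Parallel fibers loaded by focal Fluo-4FF-AM (100 μM); recording at least 45 min later at 28−30 °C. Excitation 485 nm, emission 530 nm, photometer in a 20×50 μm window over the molecular layer. ΔF/F bleach-corrected. Agonist bath-applied from a 40 mM water stock; EC50 and Hill coefficient fitted.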

Assay [14] has the same target. As to the kind of experiment: (§5) Agonist activity at mGlu4 assessed as decrease in PF-induced presynaptic calcium amplitude in rat coronal slices by Fluo-4FF-AM dye based fluorescence assay. Type of assay: functional. In a few lines: as §4
Assay [15] addresses T4, Metabotropic glutamate receptor 4 (Rattus norvegicus, UniProt P31423). The assay is described as §5. Format: functional. In a few lines:
as §4

The target in assay [16] is Metabotropic glutamate receptor 4 (Rattus norvegicus) (UniProt P31423). As to the kind of experiment: Agonist activity at mGlu4 in rat purkinje cells assessed as mean decrease in parallel fiber-induced excitary postsynaptic currents amplitude for second response at 100 uM treated for 5 mins by whole cell patch clamp assay relative to control. Format: cell-based. On the set-up: scale not given: the % may be the effect or the level left. In a few lines: as §3

The target is the same in assay [17]. The experiment in a line: Agonist activity at mGlu4 in rat purkinje cells assessed as mean decrease in parallel fiber-induced excitary postsynaptic currents amplitude for first response treated for 5 mins by whole cell patch clamp assay. Type of assay: cell-based. An outline of the steps:
as §3

Assay [18] has as its target Metabotropic glutamate receptor 4 (Mus musculus, UniProt Q68EF4). The experiment in a line: Agonist activity at mGlu4 in C57/Bl6 mouse GP neurons assessed as inhibition of striatopallidal GABAergic inhibitory postsynaptic current amplitude by whole cell patch clamp assay.
For assay [19], the target named is Metabotropic glutamate receptor 4 (Mus musculus) (UniProt Q68EF4). As to the kind of experiment: Agonist activity at mGlu4 in C57/Bl6 mouse GP neurons assessed as inhibition of striatopallidal GABAergic inhibitory postsynaptic current amplitude at 3 uM by whole cell patch clamp assay relative to control.
In assay [20] the target is T3, Metabotropic glutamate receptor 7. The experiment in a line: Agonist activity at mGlu7 (unknown origin) expressed in HEK293 cells coexpressing chimeric Gq/i protein assessed as [3H]inositol phosphate accumulation after 30 mins by scintillation and luminescence counting method. Type of assay: functional, cell-based. An outline of the steps:
as §1

In assay [21] the target is T4, Metabotropic glutamate receptor 4. As to the kind of experiment: Agonist activity at mGlu4 in Wistar rat striatum assessed as decrease in corticostriatal glutamatergic excitatory post-synaptic potential by whole cell patch clamp assay.
The target is the same in assay [22]. As to the kind of experiment: Agonist activity at mGlu4 in Wistar rat striatum assessed as decrease in striatal GABAergic inhibitory post-synaptic potential by whole cell patch clamp assay.

Active and inactive are the calls of the source. No cut-off for these calls is given here.

T1 sequence (O00222 whole entry): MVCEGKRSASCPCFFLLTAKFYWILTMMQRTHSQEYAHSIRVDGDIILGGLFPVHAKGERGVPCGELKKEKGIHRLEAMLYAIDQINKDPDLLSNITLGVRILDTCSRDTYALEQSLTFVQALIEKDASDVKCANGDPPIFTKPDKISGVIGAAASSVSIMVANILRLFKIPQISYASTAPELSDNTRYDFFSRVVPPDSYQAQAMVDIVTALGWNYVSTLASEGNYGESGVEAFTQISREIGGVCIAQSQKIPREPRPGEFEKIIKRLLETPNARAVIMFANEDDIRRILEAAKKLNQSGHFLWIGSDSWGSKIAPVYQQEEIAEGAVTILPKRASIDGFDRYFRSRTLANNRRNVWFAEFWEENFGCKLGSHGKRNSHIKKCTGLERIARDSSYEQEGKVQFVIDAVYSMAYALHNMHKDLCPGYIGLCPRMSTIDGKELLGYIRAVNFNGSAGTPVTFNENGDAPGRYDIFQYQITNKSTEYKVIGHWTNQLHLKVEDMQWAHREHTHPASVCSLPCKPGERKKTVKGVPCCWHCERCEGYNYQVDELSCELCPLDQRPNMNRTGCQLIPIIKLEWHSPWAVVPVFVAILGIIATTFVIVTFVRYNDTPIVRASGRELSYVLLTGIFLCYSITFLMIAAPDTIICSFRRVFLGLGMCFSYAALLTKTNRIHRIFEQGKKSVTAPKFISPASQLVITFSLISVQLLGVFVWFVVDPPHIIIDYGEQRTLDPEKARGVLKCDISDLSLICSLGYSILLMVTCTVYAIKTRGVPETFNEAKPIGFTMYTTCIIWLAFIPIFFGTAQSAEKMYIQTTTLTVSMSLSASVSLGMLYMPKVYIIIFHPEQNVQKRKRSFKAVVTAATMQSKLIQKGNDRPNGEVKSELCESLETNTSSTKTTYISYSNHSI
Sequence of Metabotropic glutamate receptor 4 (Homo sapiens, UniProt Q14833) (Q14833 whole entry): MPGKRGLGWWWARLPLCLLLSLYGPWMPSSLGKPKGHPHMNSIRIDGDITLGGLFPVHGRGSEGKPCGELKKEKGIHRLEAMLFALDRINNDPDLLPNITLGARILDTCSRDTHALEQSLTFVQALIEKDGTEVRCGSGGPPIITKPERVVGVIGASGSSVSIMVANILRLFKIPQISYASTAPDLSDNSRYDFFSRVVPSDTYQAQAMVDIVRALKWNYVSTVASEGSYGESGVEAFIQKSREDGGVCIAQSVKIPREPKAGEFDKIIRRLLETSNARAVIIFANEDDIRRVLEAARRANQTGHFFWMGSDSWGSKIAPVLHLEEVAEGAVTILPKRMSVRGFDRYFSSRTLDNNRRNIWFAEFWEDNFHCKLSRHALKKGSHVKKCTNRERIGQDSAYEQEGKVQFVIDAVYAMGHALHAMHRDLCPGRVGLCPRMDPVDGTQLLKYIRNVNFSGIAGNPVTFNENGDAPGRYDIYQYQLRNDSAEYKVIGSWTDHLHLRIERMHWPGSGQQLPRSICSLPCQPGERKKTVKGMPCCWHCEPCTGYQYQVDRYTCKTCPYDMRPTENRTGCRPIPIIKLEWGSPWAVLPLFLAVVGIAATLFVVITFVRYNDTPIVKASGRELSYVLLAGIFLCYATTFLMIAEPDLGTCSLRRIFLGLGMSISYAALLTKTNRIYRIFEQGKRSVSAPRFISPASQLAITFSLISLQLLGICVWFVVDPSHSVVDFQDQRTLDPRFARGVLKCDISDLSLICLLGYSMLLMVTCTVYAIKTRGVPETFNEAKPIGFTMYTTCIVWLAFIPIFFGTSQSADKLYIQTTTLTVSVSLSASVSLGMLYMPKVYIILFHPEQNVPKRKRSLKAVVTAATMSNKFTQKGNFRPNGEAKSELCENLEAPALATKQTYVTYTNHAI
T4 sequence (P31423 whole entry): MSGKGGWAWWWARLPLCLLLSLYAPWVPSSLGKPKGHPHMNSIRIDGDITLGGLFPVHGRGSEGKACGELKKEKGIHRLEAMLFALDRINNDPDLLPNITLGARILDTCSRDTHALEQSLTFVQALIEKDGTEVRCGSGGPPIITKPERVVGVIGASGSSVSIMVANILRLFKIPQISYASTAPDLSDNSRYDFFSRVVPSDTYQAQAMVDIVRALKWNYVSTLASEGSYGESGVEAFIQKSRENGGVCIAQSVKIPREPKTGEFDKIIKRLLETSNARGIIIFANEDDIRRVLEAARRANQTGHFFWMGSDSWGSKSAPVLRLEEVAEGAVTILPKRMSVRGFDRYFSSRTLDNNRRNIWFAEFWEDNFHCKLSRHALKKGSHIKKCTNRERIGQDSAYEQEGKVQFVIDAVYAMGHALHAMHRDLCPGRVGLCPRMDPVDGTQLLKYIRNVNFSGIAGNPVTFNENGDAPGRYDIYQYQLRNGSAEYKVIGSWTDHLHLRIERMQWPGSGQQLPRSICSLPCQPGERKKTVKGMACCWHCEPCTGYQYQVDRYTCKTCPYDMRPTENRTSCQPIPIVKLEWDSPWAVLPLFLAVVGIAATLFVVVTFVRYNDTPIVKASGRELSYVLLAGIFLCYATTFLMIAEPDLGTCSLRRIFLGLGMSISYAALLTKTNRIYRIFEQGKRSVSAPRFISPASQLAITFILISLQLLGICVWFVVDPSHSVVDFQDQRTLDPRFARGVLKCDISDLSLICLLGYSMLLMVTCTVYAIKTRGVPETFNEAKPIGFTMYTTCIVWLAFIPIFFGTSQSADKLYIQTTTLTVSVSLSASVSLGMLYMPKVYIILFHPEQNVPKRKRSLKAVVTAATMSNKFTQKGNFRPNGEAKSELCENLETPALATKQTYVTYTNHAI
Sequence of Metabotropic glutamate receptor 4 (Rattus norvegicus) (P31423 whole entry): as above
T2 sequence (O15303 whole entry): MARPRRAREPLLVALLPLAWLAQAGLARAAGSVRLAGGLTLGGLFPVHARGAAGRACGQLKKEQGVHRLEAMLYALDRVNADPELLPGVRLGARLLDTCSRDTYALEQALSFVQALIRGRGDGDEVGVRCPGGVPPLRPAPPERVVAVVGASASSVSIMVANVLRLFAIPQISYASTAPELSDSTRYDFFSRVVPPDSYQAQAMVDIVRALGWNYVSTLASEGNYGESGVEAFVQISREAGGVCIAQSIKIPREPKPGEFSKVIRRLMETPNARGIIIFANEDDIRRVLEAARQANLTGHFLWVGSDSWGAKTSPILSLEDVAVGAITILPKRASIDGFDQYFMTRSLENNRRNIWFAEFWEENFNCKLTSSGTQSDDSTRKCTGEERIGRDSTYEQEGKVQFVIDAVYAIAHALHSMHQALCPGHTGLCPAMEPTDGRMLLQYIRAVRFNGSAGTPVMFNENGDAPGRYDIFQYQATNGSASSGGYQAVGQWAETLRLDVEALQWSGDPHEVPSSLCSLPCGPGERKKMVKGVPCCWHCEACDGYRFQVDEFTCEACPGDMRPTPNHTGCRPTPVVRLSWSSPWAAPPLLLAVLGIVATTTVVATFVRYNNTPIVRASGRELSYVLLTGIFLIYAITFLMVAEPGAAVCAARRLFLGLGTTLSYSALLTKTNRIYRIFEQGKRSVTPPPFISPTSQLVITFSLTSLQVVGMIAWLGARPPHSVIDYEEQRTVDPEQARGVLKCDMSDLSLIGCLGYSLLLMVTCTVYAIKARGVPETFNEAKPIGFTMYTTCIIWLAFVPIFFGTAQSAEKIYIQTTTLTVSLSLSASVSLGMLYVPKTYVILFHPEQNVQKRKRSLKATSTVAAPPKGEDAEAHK
T3 sequence (Q14831 whole entry): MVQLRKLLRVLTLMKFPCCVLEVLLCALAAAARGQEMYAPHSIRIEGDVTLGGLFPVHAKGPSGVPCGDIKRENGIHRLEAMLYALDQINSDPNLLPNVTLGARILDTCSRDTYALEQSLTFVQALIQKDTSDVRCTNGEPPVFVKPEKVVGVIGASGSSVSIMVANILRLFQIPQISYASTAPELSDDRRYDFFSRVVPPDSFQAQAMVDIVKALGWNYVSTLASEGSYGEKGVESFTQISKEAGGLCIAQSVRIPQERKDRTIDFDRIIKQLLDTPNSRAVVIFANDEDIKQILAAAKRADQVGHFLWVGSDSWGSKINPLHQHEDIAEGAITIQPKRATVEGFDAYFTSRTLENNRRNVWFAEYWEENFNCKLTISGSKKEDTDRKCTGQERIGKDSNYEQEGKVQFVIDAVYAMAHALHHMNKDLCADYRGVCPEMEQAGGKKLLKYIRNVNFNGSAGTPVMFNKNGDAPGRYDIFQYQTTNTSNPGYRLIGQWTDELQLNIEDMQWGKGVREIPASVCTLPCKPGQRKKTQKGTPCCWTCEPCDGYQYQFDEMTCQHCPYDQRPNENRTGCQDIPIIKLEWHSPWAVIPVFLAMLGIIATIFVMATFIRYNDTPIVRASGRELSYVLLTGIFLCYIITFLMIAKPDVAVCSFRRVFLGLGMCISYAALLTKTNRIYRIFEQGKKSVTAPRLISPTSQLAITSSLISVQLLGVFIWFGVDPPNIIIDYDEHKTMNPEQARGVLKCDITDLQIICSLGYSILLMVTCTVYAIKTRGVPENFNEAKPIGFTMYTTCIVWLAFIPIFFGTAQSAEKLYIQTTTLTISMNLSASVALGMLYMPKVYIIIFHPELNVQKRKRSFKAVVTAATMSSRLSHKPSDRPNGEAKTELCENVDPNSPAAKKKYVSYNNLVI
Sequence of Metabotropic glutamate receptor 4 (Mus musculus, UniProt Q68EF4) (Q68EF4 whole entry): as the sequence (P31423 whole entry) above, with A24G, P25S, G280A, M339T, L482R, I705V, G713C, T895A counted along it
Sequence of Metabotropic glutamate receptor 4 (Mus musculus) (Q68EF4 whole entry): as the sequence (P31423 whole entry) above, with A24G, P25S, G280A, M339T, L482R, I705V, G713C, T895A counted along it

For orientation: EC50 means the concentration that produces a half-maximal response. For the molecule `Cc1ccc(C(O)P(=O)(O)CC[C@H](N)C(=O)O)cc1[N+](=O)[O-]` (stereo partly specified), the EC50 in [1] is 5.6 µM; in assay [2] it was > 100 µM; in [3] it was 3.3 µM; in assay [4], 1.6 µM; in [5], 4 µM. The figures for the Ratio EC50 in the assay filed under Homo sapiens [6] and in the assay listed under Homo sapiens [7] were 1.6 and 0.5, respectively. Further, the outcome in assay [8] was inactive.

A word on the IC50: it is the point on the concentration scale where inhibition reaches its midpoint. Consider `COc1cc(C(O)P(=O)(O)CC[C@H](N)C(=O)O)cc([N+](=O)[O-])c1O` (mixture of isomers), for which the Activity in [9] was 2.29 to 2.91%; in [12], 39.2%; in assay [13], 12.5%; in assay [14], “Dose-dependent effect”; in [16], 26.4%; in assay [17] it was “Dose-dependent effect”. The concentration giving a half-maximal response (EC50) in assay [3] was determined as 0.9 µM; in assay [4] it was 19.4 µM; in assay [15], 20 µM; in [18] it was 0.2 µM. For the same molecule, the IC50 in [10] was 1100 µM; in [11], 2300 µM. In addition, the Imax in assay [14] and in assay [19] was 40% throughout.

As for `N[C@@H](CCP(=O)(O)C(O)c1csc([N+](=O)[O-])c1)C(=O)O` (stereo partly specified), the EC50 amounted to 0.51 µM in assay [1]; 3.6 µM in assay [2]; 418 µM in [20]; 0.19 µM in assay [3]; 0.38 µM in assay [4]; 9.32 µM in assay [21]. Also, in [22], the EC50 turned out to be 0.32 µM. Also, the Ratio EC50 was 3.2 in the assay listed under Homo sapiens [6] and 2 in the assay listed under Homo sapiens [7].

The record behind these values is ChEMBL document CHEMBL4033785, “Increased Potency and Selectivity for Group III Metabotropic Glutamate Receptor Agonists Binding at Dual sites” (J Med Chem, 2018).
